Measured values: ChEMBL document CHEMBL4145686, “Discovery of a Potent and Selective Steroidal Glucocorticoid Receptor Antagonist (ORIC-101)” (J Med Chem, 2018)

Tests used:
[1] = Clearance in mini pig at 0.5 mg/kg, iv; assay type: ADME, organism-based, Sus scrofa; settings: in vivo
Cytochrome P450 3A4 = Cytochrome P450 3A4 (Homo sapiens, UniProt P08684); assay: Inhibition of CYP3A4 (unknown origin) using midazolam as substrate; assay type: ADME
[2] = Unbound fraction in human plasma; assay type: ADME, cell-free
[3] = Half life in mouse at 0.5 mg/kg, iv; assay type: ADME, organism-based; settings: in vivo
[4] = Volume of distribution at steady state in mini pig at 0.5 mg/kg, iv; assay type: ADME, organism-based, Sus scrofa; settings: in vivo, read-out: Vdss
[5] = Half life in mini pig at 0.5 mg/kg, iv; assay type: ADME, organism-based, Sus scrofa; settings: in vivo
[6] = Unbound plasma concentration in nude mouse xenografted with human OVCAR5 cells at 25 to 75 mg/kg, po dosed as gavage and measured after 6 hrs; assay type: ADME, organism-based; settings: in vivo
Outline: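 OVCAR5 xenograft mice received dexamethasone 0.5 mg/kg by intraperitoneal injection with or without a single oral gavage dose of the antagonist at 25, 50 or 75 mg/kg. Tumors and plasma collected 6 h later. Tumor FKBP5 mRNA measured by RT-qPCR. Unbound plasma concentration of the antagonist determined, n = 4 mice per group. FKBP5 effects tested by one-way ANOVA with Dunnett's test versus the vehicle group.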

[7] = biological target: T1, Mineralocorticoid receptor (Homo sapiens, UniProt P08235); assay: Agonist activity at human MR expressed in CHO-K1 cells assessed as increase in protein interaction between MR and its coactivator SRC at 5 uM incubated for 24 hrs by beta-galactosidase based chemiluminescence assay; assay type: cell-based; settings: cho-k1, 24 h
T1 sequence (P08235 whole entry): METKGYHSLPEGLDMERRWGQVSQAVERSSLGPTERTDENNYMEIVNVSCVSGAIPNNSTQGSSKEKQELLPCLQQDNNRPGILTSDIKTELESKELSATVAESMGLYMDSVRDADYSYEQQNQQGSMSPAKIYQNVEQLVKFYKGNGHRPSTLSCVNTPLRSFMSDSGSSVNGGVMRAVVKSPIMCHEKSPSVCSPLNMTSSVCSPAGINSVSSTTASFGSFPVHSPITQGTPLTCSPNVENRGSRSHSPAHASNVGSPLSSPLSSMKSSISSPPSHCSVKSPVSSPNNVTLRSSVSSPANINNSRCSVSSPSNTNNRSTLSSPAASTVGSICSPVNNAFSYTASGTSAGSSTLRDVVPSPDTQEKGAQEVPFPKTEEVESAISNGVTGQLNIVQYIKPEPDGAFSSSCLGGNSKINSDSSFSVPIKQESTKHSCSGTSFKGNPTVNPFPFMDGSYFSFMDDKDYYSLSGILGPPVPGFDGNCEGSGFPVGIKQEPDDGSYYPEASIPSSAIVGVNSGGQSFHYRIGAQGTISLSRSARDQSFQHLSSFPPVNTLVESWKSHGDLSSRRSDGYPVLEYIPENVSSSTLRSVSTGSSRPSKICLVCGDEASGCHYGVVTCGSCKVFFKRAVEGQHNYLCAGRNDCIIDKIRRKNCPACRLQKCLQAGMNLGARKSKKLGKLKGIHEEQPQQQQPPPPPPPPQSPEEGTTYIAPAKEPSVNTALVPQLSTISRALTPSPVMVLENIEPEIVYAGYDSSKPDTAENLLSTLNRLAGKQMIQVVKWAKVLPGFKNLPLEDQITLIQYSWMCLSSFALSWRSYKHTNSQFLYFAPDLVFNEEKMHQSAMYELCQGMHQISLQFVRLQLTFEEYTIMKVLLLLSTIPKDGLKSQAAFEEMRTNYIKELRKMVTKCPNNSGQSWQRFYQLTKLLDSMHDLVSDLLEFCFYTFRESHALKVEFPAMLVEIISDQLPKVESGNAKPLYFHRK

Glucocorticoid receptor = biological target: T2, Glucocorticoid receptor (Homo sapiens, UniProt P04150); assay: Antagonist activity at GR in human OVCAR5 assessed as reduction in dexamethasone-induced GILZ gene expression incubated for 24 hrs by RT-qPCR method
T2 sequence (P04150 whole entry): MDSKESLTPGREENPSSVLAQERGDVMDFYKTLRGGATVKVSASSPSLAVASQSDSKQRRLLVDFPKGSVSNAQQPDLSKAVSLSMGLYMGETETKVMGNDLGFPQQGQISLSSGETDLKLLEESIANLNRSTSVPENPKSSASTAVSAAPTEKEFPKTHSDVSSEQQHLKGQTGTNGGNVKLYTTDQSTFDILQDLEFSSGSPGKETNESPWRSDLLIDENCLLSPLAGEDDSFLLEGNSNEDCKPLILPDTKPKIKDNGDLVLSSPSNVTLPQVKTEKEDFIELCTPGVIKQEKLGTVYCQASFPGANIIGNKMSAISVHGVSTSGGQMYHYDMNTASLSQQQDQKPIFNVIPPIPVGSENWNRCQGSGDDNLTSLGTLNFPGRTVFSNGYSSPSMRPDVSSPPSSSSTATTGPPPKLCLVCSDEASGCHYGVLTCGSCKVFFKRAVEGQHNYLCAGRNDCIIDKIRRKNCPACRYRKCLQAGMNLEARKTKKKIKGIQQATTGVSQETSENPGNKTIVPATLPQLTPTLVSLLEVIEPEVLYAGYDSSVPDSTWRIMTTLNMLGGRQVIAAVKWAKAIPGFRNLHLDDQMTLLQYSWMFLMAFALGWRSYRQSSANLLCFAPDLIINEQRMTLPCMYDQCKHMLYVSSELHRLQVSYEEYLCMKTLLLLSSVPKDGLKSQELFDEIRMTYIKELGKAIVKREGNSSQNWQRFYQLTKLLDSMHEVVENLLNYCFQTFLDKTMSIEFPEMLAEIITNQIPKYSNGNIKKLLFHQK

[8] = biological target: T1, Mineralocorticoid receptor; assay: Antagonist activity at human MR expressed in CHO-K1 cells assessed as reduction in aldosterone-induced protein interaction between MR and its coactivator SRC at 5 uM incubated for 24 hrs by beta-galactosidase based chemiluminescence assay; assay type: cell-based; settings: cho-k1, 24 h
[9] = Volume of distribution at steady state in rat at 0.5 mg/kg, iv; assay type: ADME, organism-based; settings: in vivo, read-out: Vdss
[10] = Half life in rat at 0.5 mg/kg, iv; assay type: ADME, organism-based; settings: in vivo

Sequence of Cytochrome P450 3A4 (P08684 whole entry): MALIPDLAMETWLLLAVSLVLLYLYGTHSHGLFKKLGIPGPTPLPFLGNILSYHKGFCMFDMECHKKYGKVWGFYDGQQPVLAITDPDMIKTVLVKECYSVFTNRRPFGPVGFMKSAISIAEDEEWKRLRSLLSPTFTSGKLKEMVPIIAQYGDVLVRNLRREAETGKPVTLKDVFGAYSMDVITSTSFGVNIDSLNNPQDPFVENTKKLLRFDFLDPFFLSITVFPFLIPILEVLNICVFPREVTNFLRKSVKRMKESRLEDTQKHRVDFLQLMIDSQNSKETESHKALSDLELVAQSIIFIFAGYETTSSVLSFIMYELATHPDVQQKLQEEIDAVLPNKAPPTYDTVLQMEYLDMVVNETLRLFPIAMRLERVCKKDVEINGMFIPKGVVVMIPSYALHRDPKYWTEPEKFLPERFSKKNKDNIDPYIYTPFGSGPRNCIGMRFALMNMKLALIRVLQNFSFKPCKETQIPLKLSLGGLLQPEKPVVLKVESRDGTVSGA

## CC(C)N(C)c1ccc([C@H]2C[C@@]3(C)[C@@H](CC[C@@]3(O)C#CC(C)(C)C)[C@@H]3CCC4=CC(=O)CC[C@@H]4[C@H]32)cc1
[1]
  clearance: 18.3 mL/min/kg
Cytochrome P450 3A4
  IC50: 1600 nM
[2]
  fraction unbound: 0.14
[3]
  half-life: 4.83 h
[4]
  Vd: 7.8 L/kg
[5]
  half-life: 12.2 h
[6]
  Cp(f): 20 to 120 nM
[7]
  Activity: Not Active
Glucocorticoid receptor
  IC50: 21.2 nM
[8]
  inhibition (INH): Not Active
[9]
  Vd: 4.6 L/kg
[10]
  half-life: 4.4 h
